Measurements from ChEMBL document CHEMBL4321861, “An Underlying Mechanism of Dual Wnt Inhibition and AMPK Activation: Mitochondrial Uncouplers Masquerading as Wnt Inhibitors” (J Med Chem, 2019).
Active and inactive are the calls of the source. No cut-off for these calls is given here.

Assays:
HEK293 [1] = experiment: Inhibition of LiCl-activated Wnt signaling in HEK293 cells at 3 uM by TOPFlash reporter gene assay; type: cell-based; details: Homo sapiens
Procedure, shortened: (§1)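 Stable HEK293T Super 8xTOPFlash reporter line (pGL4.83 backbone, puromycin-selected), stimulated with 25 mM LiCl to stabilize β-catenin. Treated with compound in DMSO or DMSO. Luciferase read in 96- or 24-well format. AMPK inhibitor compound C used at 5 μM where applied. At least three independent repeats.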

Liver = experiment: Uncoupling of mitochondrial oxidative phosphorylation in mouse liver mitochondria assessed as increase in oxygen consumption rate at 1 to 5 uM in presence of oligomycin A by seahorse XFe96 analyser based assay
Procedure, shortened: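 Mouse liver mitochondria isolated by differential centrifugation in mannitol/sucrose/HEPES/EGTA buffer, pH 7.2. Loaded at 6 μg/well in KCl/HEPES/MgCl2/KH2PO4 respiration buffer, pH 7.2, at 37 °C. OCR measured on XFe96.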

[2] = target: T1, AMP-activated protein kinase, AMPK (Homo sapiens) (UniProt P54646+O43741+P54619+Q9UGJ0+Q9Y478+Q13131+Q9UGI9); experiment: Activation of AMPK (unknown origin) assessed as […] phosphorylation at S79 residue at 3 uM by Western blot analysis; type: protein-complex assay
Procedure, shortened: (§2)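 Cells lysed in 50 mM HEPES, 100 mM NaCl, 2 mM EDTA, 1% glycerol, 50 mM NaF, 1 mM Na3VO4, 1% Triton X-100 with protease inhibitors. Western blot probed for total and phospho-AMPK and total and phospho-ACC, with actin loading control. Compounds given in DMSO. At least three independent repeats.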

[3] = target: T1, AMP-activated protein kinase, AMPK (Homo sapiens); experiment: Activation of AMPK (unknown origin) assessed as increase in AMPK phosphorylation at T172 residue at 3 uM by Western blot analysis; type: protein-complex assay; procedure, shortened: as §2
HEK293 [4] = experiment: Inhibition of LiCl-activated Wnt signaling in HEK293 cells at […] by TOPFlash reporter gene assay; type: cell-based; details: Homo sapiens
Procedure, shortened: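 Stable HEK293T line carrying Super 8xTOPFlash subcloned into pGL4.83 (hRlucP/Puro), selected with puromycin; Wnt signaling activated with 25 mM LiCl, compound added in DMSO (DMSO control); luciferase reporter readout. At least three independent repeats.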

LS174T [5] = experiment: Inhibition of glucose metabolism in human LS174T cells assessed as reduction in ATP level at 10 mM by luminescence assay; type: functional, cell-based
HEK293 [6] = experiment: Inhibition of LiCl-activated Wnt signaling in HEK293 cells at 10 uM by TOPFlash reporter gene assay; type: cell-based; details: Homo sapiens; procedure, shortened: as §1
Homo sapiens [7] = species on record: Homo sapiens; experiment: Inhibition of Wnt in human SW620 cells assessed as reduction in cyclin-D1 expression at 1 uM by Western blot analysis; type: cell-based
Procedure, shortened: (§3)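 Colorectal cancer cells (DLD-1, LS174T, SW620) treated with a compound dose series in DMSO. Lysates immunoblotted for Axin2, c-Myc and cyclin D1. At least three independent repeats.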

DLD-1 [8] = experiment: Cytotoxicity against human DLD1 cells assessed as reduction in cell viability by Vi-Cell XR cell viability analyzer-based assay; type: functional
Procedure, shortened: (§4)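 Colon cancer cells plated at 3.5×10^4 per well in 12-well plates. LS174T were in EMEM + 10% FBS; DLD-1 were in DMEM + 10% FBS. After 24 h, compound in DMSO added (DMSO control). Cell number and viability counted on a Vi-Cell XR analyzer. Triplicate wells.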

[9] = target: T1, AMP-activated protein kinase, AMPK (Homo sapiens); experiment: Activation of AMPK in human LS174T cells assessed as […] phosphorylation at S79 residue at 3 uM by Western blot analysis; type: cell-based; procedure, shortened: as §2
LS174T [10] = experiment: Inhibition of Wnt in human LS174T cells assessed as reduction in c-Myc expression at 1 uM by Western blot analysis; type: cell-based; procedure, shortened: as §3
DLD-1 [11] = experiment: Induction of mitochondrial membrane potential disruption in human DLD1 cells measured after 2 hrs by TMRM staining based fluorescence microscopic analysis; details: Mitochondria
Procedure, shortened: (§5)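 Cells grown one day in 24-well plates: DLD-1 in DMEM + 10% serum, LS174T in RPMI1640 + 5% serum. Treated 2 h with compound in DMSO or DMSO, then stained with 100 nM TMRM for 15 min. Rinsed once with PBS and imaged by fluorescence microscopy at 568 nm.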

[12] = target: T1, AMP-activated protein kinase, AMPK (Homo sapiens); experiment: Activation of AMPK in human LS174T cells assessed as increase in AMPK phosphorylation at T172 residue at 3 uM by Western blot analysis; type: cell-based; procedure, shortened: as §2
LS174T [13] = experiment: Induction of mitochondrial membrane potential disruption in human LS174T cells measured after 2 hrs by TMRM staining based fluorescence microscopic analysis; details: Mitochondria; procedure, shortened: as §5
Homo sapiens [14] = species on record: Homo sapiens; experiment: Inhibition of Wnt in human DLD1 cells assessed as reduction in Axin2 expression at 1 to 3 uM by Western blot analysis; type: cell-based; procedure, shortened: as §3
HEK293 [15] = experiment: Effect on FOP reporter expression in LiCl-induced HEK293T cells incubated for 24 hrs by luciferase reporter gene assay; type: functional, cell-based; details: Homo sapiens
Procedure, shortened: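 HEK293T cells transiently transfected with Super 8x TOPFlash or 8x FOPFlash plus control Renilla reporter. Wnt signaling activated with LiCl or Wnt3A. Cells treated with DMSO or compound in DMSO. Luciferase activity read.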

Homo sapiens [16] = species on record: Homo sapiens; experiment: Inhibition of Wnt in human DLD1 cells assessed as reduction in c-Myc expression at 1 to 3 uM by Western blot analysis; type: cell-based; procedure, shortened: as §3
Homo sapiens [17] = species on record: Homo sapiens; experiment: Inhibition of Wnt in human DLD1 cells assessed as reduction in cyclin-D1 expression at 1 to 3 uM by Western blot analysis; type: cell-based; procedure, shortened: as §3
LS174T [18] = experiment: Inhibition of Wnt in human LS174T cells assessed as reduction in Axin2 expression at 1 uM by Western blot analysis; type: cell-based; procedure, shortened: as §3
HEK293 [19] = experiment: Inhibition of LiCl-activated Wnt signaling in HEK293 cells at 3 uM in presence of AMPK inhibitor compound C by TOPFlash reporter gene assay; type: cell-based; details: Homo sapiens; procedure, shortened: as §1
Homo sapiens [20] = species on record: Homo sapiens; experiment: Inhibition of Wnt in human SW620 cells assessed as reduction in c-Myc expression at 1 uM by Western blot analysis; type: cell-based; procedure, shortened: as §3
LS174T [21] = experiment: Inhibition of Wnt in human LS174T cells assessed as reduction in cyclin-D1 expression at 1 uM by Western blot analysis; type: cell-based; procedure, shortened: as §3
LS174T [22] = experiment: Cytotoxicity against human LS174T cells assessed as reduction in cell viability by Vi-Cell XR cell viability analyzer-based assay; type: functional; procedure, shortened: as §4
HEK293 [23] = experiment: Inhibition of LiCl-activated Wnt signaling in HEK293 cells at 0.3 to 3 uM by TOPFlash reporter gene assay; type: cell-based; details: Homo sapiens; procedure, shortened: as §1
Homo sapiens [24] = species on record: Homo sapiens; experiment: Inhibition of Wnt in human SW620 cells assessed as reduction in Axin2 expression at 1 uM by Western blot analysis; type: cell-based; procedure, shortened: as §3
DLD-1 [25] = experiment: Uncoupling of mitochondrial oxidative phosphorylation in human DLD1 cells assessed as increase in oxygen consumption rate at 3 uM in presence of oligomycin A by seahorse XFe96 analyser based assay; details: Mitochondria
Procedure, shortened: (§6)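 DLD-1 cells, about 3×10^4 per XF96 well, in XF medium with 25 mM glucose and 1 mM pyruvate. Mito stress sequence: oligomycin A 1 μM, then test compound 3 μM in DMSO in place of FCCP (FCCP 1 μM as control), then rotenone/antimycin A 1 μM each. Oxygen consumption rate recorded.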

DLD-1 [26] = experiment: Induction of mitochondrial dysfunction in human DLD1 cells assessed as reduction in mitochondrial ATP production at 3 uM by Seahorse XF real-time assay; details: Mitochondria
Procedure, shortened: (§7)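 About 3×10^4 cells seeded per well in XF96 plates. Next day medium switched to Seahorse XF medium with 25 mM glucose and 1 mM pyruvate. Compound given at 3 μM in DMSO; FCCP 1 μM as reference. Mitochondrial and glycolytic ATP production rates measured by XF Real-Time ATP Rate Assay.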

DLD-1 [27] = experiment: Induction of mitochondrial membrane potential disruption in human DLD1 cells at 3 uM measured after 2 hrs by TMRM staining based fluorescence microscopic analysis; details: Mitochondria; procedure, shortened: as §5
DLD-1 [28] = experiment: Uncoupling of mitochondrial oxidative phosphorylation in human DLD1 cells at 3 uM in presence of oligomycin A by seahorse XFe96 analyser based assay; details: Mitochondria; procedure, shortened: as §6
LS174T [29] = experiment: Induction of mitochondrial membrane potential disruption in human LS174T cells at 3 uM measured after 2 hrs by TMRM staining based fluorescence microscopic analysis; details: Mitochondria; procedure, shortened: as §5
LS174T [30] = experiment: Inhibition of LiCl-induced Wnt signaling in human LS174T cells assessed as reduction in beta-catenin accumulation; type: cell-based
LS174T [31] = experiment: Induction of mitochondrial dysfunction in human LS174T cells assessed as reduction in mitochondrial ATP production at 3 uM by Seahorse XF real-time assay; details: Mitochondria; procedure, shortened: as §7
LS174T [32] = experiment: Induction of mitochondrial dysfunction in human LS174T cells assessed as increase in glycolytic ATP production at 3 uM by Seahorse XF real-time assay; details: Mitochondria; procedure, shortened: as §7
DLD-1 [33] = experiment: Induction of mitochondrial dysfunction in human DLD1 cells assessed as increase in glycolytic ATP production at 3 uM by Seahorse XF real-time assay; details: Mitochondria; procedure, shortened: as §7
HEK293 [34] = experiment: Inhibition of LiCl-activated Wnt signaling in HEK293 cells at 0.5 uM by TOPFlash reporter gene assay; type: cell-based; details: Homo sapiens; procedure, shortened: as §1
DLD-1 [35] = experiment: Inhibition of mitochondrial oxidative phosphorylation in human DLD1 cells assessed as reduction in oxygen consumption rate by seahorse XFe96 analyser based assay; details: Mitochondria
Procedure, shortened: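 DLD-1 cells, ~3×10^4 per well, seeded a day ahead; medium switched to Seahorse XF modified medium with 25 mM glucose and 1 mM pyruvate. Mitochondrial stress test: 1 μM oligomycin A, test compound in DMSO in place of FCCP, then 1.0 μM rotenone plus 1.0 μM antimycin A. OCR recorded; ATP production rate by real-time ATP rate assay.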

SMILES | inhibition (Homo sapiens [7]) | IC50 (DLD-1 [8]) [nM] | Activity [9] | inhibition (LS174T [10]) | Activity [12] | inhibition (Homo sapiens [14]) | Activity (HEK293 [15]) | inhibition (Homo sapiens [16]) | inhibition (Homo sapiens [17]) | inhibition (LS174T [18]) | inhibition (HEK293 [19]) | inhibition (Homo sapiens [20]) | inhibition (LS174T [21]) | IC50 (LS174T [22]) [nM] | inhibition (Homo sapiens [24]) | further results
Cc1cc([N+](=O)[O-])ccc1N(C)S(=O)(=O)c1cc(Cl)ccc1Cl |  |  |  |  |  |  |  |  |  |  |  |  |  |  |  | inhibition (HEK293 [1]): inactive; Activity (Liver): inactive; Activity [2]: inactive; Activity [3]: inactive
OC[C@H]1OC(O)C[C@@H](O)[C@@H]1O (stereo partly specified) |  |  |  |  |  |  |  |  |  |  |  |  |  |  |  | inhibition (HEK293 [4]): Active; inhibition (LS174T [5]): Active
N#Cc1c(O)c2c(-c3ccc(-c4ccccc4O)cc3)csc2[nH]c1=O |  |  |  |  |  |  |  |  |  |  |  |  |  |  |  | inhibition (HEK293 [6]): inactive
O=C(Nc1ccc(C(F)(F)F)cc1)Nc1cc(F)c(F)c(F)c1 | Active | 540 | Active | Active | Active | Active | inactive | Active | Active | Active | Active | Active | Active | 550 | Active | Activity (DLD-1 [11]): Active; Activity (LS174T [13]): Active; inhibition (HEK293 [23]): Active
O=C(Nc1nnc(C(F)(F)F)s1)NC(CC(F)(F)F)(C(F)(F)F)C(F)(F)F | Active | 960 | Active | Active | Active | Active | inactive | Active | Active | Active | Active | Active | Active | 800 | Active | Activity (DLD-1 [25]): Active; Activity (DLD-1 [26]): Active; Activity (DLD-1 [27]): Active; Activity (DLD-1 [28]): Active; Activity (LS174T [29]): Active; inhibition (LS174T [30]): Active; Activity (LS174T [31]): Active; Activity (LS174T [32]): Active; Activity (DLD-1 [33]): Active; inhibition (HEK293 [34]): inactive
C=C(C)[C@H]1Cc2c(ccc3c2O[C@@H]2COc4cc(OC)c(OC)cc4[C@@H]2C3=O)O1 |  |  |  |  |  |  |  |  |  |  |  |  |  |  |  | inhibition (DLD-1 [35]): Active
